Data set [1] has as its system MCF-7 (ER-positive) breast cancer cells. Nature of the data set: MTT antiproliferation assay, MCF-7. The data set is classed as cell-based, human. Conditions: MCF-7 and MDA-MB-231 cells. The essentials:
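Human breast cancer lines MCF-7 (ER-positive) and MDA-MB-231 (triple-negative) were used, with oridonin tested alongside. MTT antiproliferation read-out: after the MTT step, solution replaced by DMSO, OD at 550 nm after 10 min. Each concentration in quadruplicate wells. IC50 by curve fitting. Mean ± SE of three independent experiments.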
In general terms: Formazan colour is commonly taken as a measure of viable cells.

In data set [2] the test system is MDA-MB-231 cells. Nature of the data set: Colony formation assay. The data set is classed as cell-based, human. To be noted: 0.625-10 μM, two weeks. The essentials:
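MDA-MB-231 cells seeded at 800 cells/well in regular medium; after 24 h, test compound (0.625, 1.25, 2.5, 5 or 10 μM) or DMSO vehicle added. Drug-containing medium renewed every 72 h for two weeks. Wells stained with 0.01% crystal violet for 10 min, PBS-washed and dried, then whole-well density quantified digitally. Triplicate; one-way ANOVA, SD shown.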

In data set [3] the test system is Bcl-2, Bax, NF-κB (p65), PARP, caspase-3 in MDA-MB-231 cells. Nature of the data set: Western blot of apoptosis related proteins. Type of data set: cell-based, human. To be noted: 48 h; 10 and 19 at 2.5-10 μM, 1 at 10-30 μM. The essentials:
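MDA-MB-231 cells exposed to test compound or DMSO for 48 h, then lysed; protein measured by Bradford against BSA. 30 μg per lane resolved by SDS-PAGE and blotted to PVDF, blocked in 5% non-fat milk. Primary antibodies overnight: Bcl-2 1:200, Bax 1:1000, PARP 1:10000, NF-κB 1:2000, caspase-3 1:1000, β-actin 1:20000. Secondary antibody applied, then ECL detection.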

The subject of data set [4] is HMEC (human normal mammary epithelial cells). In words: Growth inhibition of normal human mammary epithelial cells. The data set is classed as cell-based. To be noted: 10 μM, 24 h; p < 0.05.
Data set [5] has as its system MDA-MB-231 cells. Nature of the data set: Cell apoptosis assay. The data set is classed as cell-based, human. Conditions: MDA-MB-231 cells, 1.0, 5.0, 10 μM, 24 h.
Data set [6] deals with MDA-MB-231 xenograft tumors. In words: MDA-MB-231 xenograft tumor model. The data set is classed as in vivo. Conditions: 5 mg/kg i.p., nude mice.
The subject of data set [7] is MCF-7/ADR cells (adriamycin-resistant MCF-7 clone). In words: Growth inhibition of drug-resistant breast cancer cells. Type of data set: cell-based, human. To be noted: concentrations from 1 μM to 10 μM, 48 h.
The test system of data set [8] is MDA-MB-231, a TNBC cell line. To be noted: same dose range effective for MCF-7 cells; ref 9a; cited from earlier work.

SMILES strings stand for the structures.

As to `C=C1C(=O)[C@@]23C(=O)[C@@H](O)[C@@H]4C(C)(C)[C@@H]5OC[C@]4(C(=O)/C5=C/OC)[C@@H]2CC[C@@H]1[C@H]3O` [Compound 13, (3S,4aR,5S,6aR,9S,11aS,11bS,14R,E)-5,14-dihydroxy-2-(methoxymethylene)-4,4-dimethyl-8-methyleneoctahydro-1H-3,11b-(epoxymethano)-6a,9-methanocyclohepta[a]naphthalene-1,6,7(2H,8H)-trione], in data set [1], the “antiproliferative activities (in words)” value is reported as “no obvious antiproliferative activities”.

Take `C=C1C(=O)[C@@]23[C@@H]4OC(C)(C)O[C@]25OC[C@]2(C=CC(=O)C(C)(C)[C@H]2[C@@H]5O)[C@@H]3CC[C@@H]14` [Compound 19, (3S,3aR,3a^1R,6aR,7S,7aS,11aR,11bS)-7-hydroxy-5,5,8,8-tetramethyl-15-methylene-3,3a,7,7a,8,11b-hexahydro-1H-6a,11a-(epoxymethano)-3,3a^1-ethanophenanthro[1,10-de][1,3]dioxine-9,14(2H)-dione]: the “inhibition of colony formation” value in data set [2] is reported as “significantly blocked the colony formation of MDA-MB-231 cells at a submicromolar concentration”. Further, in data set [3], the Bax protein level result is on record as “up-regulation”, the Bcl-2 protein level entry is “down-regulation”, the “NF-κB (p65) protein expression” value is reported as “significant decrease” and the “PARP cleavage (116 kDa to 25 kDa)” value was “triggered PARP cleavage”. Further, the caspase-3 activation result in data set [3] was “activated caspase-3 in a dose-dependent manner”. For the same molecule, the “toxicity to HMEC compared with oridonin” value in data set [4] was “lower toxicity at 10 μM than oridonin”. Besides, in data set [5], the induction of apoptosis entry is listed as “significant effects to induce apoptosis of MDA-MB-231 cells in a dose-dependent manner”. Moreover, the “tolerability / body weight” value in data set [6] is reported as “no significant loss of body weight”.

Regarding `C=C1C(=O)[C@@]23[C@@H]4OC(C)(C)O[C@]25OC[C@]2(C(=O)C(C=O)=CC(C)(C)[C@H]2[C@@H]5O)[C@@H]3CC[C@@H]14` [Compound 10, (3S,3aR,3a^1R,6aR,7S,7aR,11aS,11bS)-7-hydroxy-5,5,8,8-tetramethyl-15-methylene-11,14-dioxo-2,3,3a,7,7a,8,11,11b-octahydro-1H-6a,11a-(epoxymethano)-3,3a^1-ethanophenanthro[1,10-de][1,3]dioxine-10-carbaldehyde], the “inhibition of colony formation” value in data set [2] is on record as “inhibit the colony formation”. Moreover, in data set [3], the Bax protein level result was “up-regulation”, the Bcl-2 protein level result is “down-regulation”, the “NF-κB (p65) protein expression” value is “significant decrease” and the “PARP cleavage (116 kDa to 25 kDa)” value is given as “triggered PARP cleavage”. Further, the caspase-3 activation entry in data set [3] is “activated caspase-3 in a dose-dependent manner”. In addition, the induction of apoptosis entry in data set [5] is reported as “significant effects to induce apoptosis of MDA-MB-231 cells in a dose-dependent manner”.

On to `C=C1C(=O)[C@]23[C@H](O)[C@H]1CC[C@H]2[C@@]12CO[C@]3(O)[C@@H](O)[C@@H]1C(C)(C)CC[C@@H]2O` [Compound 1, Oridonin, reference compound], for which, in data set [7], the “growth inhibitory activity on MCF-7/ADR cells” value is “no growth inhibitory activity”. Besides, in data set [3], the Bax protein level result is “up-regulation”; the Bcl-2 protein level result was “down-regulation”; the “NF-κB (p65) protein expression” value is on record as “down-regulation”; the “PARP cleavage (116 kDa to 25 kDa)” value is “up-regulation of Bax and cleaved PARP”. For the same molecule, the caspase-3 activation entry in data set [3] is on record as “did not activate caspase-3 cleavage”. Further, the “growth of MDA-MB-231” value in data set [8] was “failed to reduce the growth”.

In the case of `C=C1C(=O)[C@@]23C(=O)[C@@H](O)[C@@H]4C(C)(C)[C@@H]5OC[C@]4(C(=O)/C5=C\O)[C@@H]2CC[C@@H]1[C@H]3O` [Compound 14, (3S,4aR,5S,6aR,9S,11aS,11bS,14R,Z)-5,14-dihydroxy-2-(hydroxymethylene)-4,4-dimethyl-8-methyleneoctahydro-1H-3,11b-(epoxymethano)-6a,9-methanocyclohepta[a]naphthalene-1,6,7(2H,8H)-trione], the “antiproliferative activities (in words)” value in data set [1] is “no obvious antiproliferative activities”.
